Results taken from ChEMBL document CHEMBL1141851, “Two bioactive pentacyclic triterpene esters from the root bark of Hibiscus syriacus” (J Nat Prod, 1999).
≈ marks a conversion by molar mass, not a printed value.

Legend:
Liver microsomes = assay: Antioxidant activity in rat liver microsomes assessed as inhibition of lipid peroxidation by TBARS assay; format: functional, Microsome
Summary of the method: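 Rat liver microsomal suspension ([…]) mixed with 0.2 mM ascorbic acid. Peroxidation was started by adding 100 µM FeSO4·7H2O. Thiobarbituric acid reactive products were read at 532 nm to measure inhibition of lipid peroxidation. The method was adapted with minor modification from an earlier one.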

HCT-15 = assay: Cytotoxicity against human HCT-15 cells; format: functional; conditions: read-out: ED50 (the source's name)
NCI-H23 = assay: Cytotoxicity against human NCI-H23 cells; format: functional; conditions: read-out: ED50 (the source's name)
SF-539 = assay: Cytotoxicity against human SF-539 cells; format: functional; conditions: read-out: ED50 (the source's name)
SW-620 = assay: Cytotoxicity against human SW620 cells; format: functional; conditions: read-out: ED50 (the source's name)
UO-31 = assay: Cytotoxicity against human UO-31 cells; format: functional; conditions: read-out: ED50 (the source's name)
UACC-62 = assay: Cytotoxicity against human UACC-62 cells; format: functional; conditions: read-out: ED50 (the source's name)
PC-3 = assay: Cytotoxicity against human PC-3 cells; format: functional; conditions: read-out: ED50 (the source's name)
MCF7 = assay: Cytotoxicity against human MCF7 cells; format: functional; conditions: read-out: ED50 (the source's name)
ACHN = assay: Cytotoxicity against human ACHN cells; format: functional; conditions: read-out: ED50 (the source's name)

| Compound | IC50 (Liver microsomes) [µg/mL] | EC50 (HCT-15) [µg/mL] | EC50 (NCI-H23) [µg/mL] | EC50 (SF-539) [µg/mL] | EC50 (SW-620) [µg/mL] | EC50 (UO-31) [µg/mL] | EC50 (UACC-62) [µg/mL] | EC50 (PC-3) [µg/mL] | EC50 (MCF7) [µg/mL] | EC50 (ACHN) [µg/mL] |
| --- | --- | --- | --- | --- | --- | --- | --- | --- | --- | --- |
| VITAMIN E | 1.6 |  |  |  |  |  |  |  |  |  |
| CC1(C)CC[C@]2(CO)CC[C@]3(C)C(=CC[C@@H]4[C@@]5(C)CC[C@H](O)[C@@](C)(COC(=O)/C=C/c6ccc(O)c(O)c6)[C@@H]5CC[C@]43C)[C@@H]2C1 | 2.3 (≈ 3.7 µM) | 0.8 (≈ 1.29 µM) | 2.8 (≈ 4.51 µM) | 1.4 (≈ 2.25 µM) | 1.1 (≈ 1.77 µM) | 2 (≈ 3.22 µM) | 3.9 (≈ 6.28 µM) | 1.6 (≈ 2.58 µM) | 2.2 (≈ 3.54 µM) | 1.2 (≈ 1.93 µM) |
| COc1cccc2c1C(=O)c1c(O)c3c(c(O)c1C2=O)C[C@@](O)(C(=O)CO)C[C@@H]3O[C@H]1C[C@H](N)[C@H](O)[C@H](C)O1 [DOXORUBICIN] |  | 0.6 (≈ 1.1 µM) | 0.1 (≈ 0.184 µM) | 0.2 (≈ 0.368 µM) | 0.1 (≈ 0.184 µM) |  | 0.2 (≈ 0.368 µM) | 0.4 (≈ 0.736 µM) | 0.1 (≈ 0.184 µM) | 0.3 (≈ 0.552 µM) |
| CC1(C)CC[C@]2(CO)CC[C@]3(C)C(=CC[C@@H]4[C@@]5(C)CC[C@H](OC(=O)/C=C/c6ccc(O)c(O)c6)[C@@](C)(CO)[C@@H]5CC[C@]43C)[C@@H]2C1 | 1.1 (≈ 1.77 µM) | 1.3 (≈ 2.09 µM) | 1.7 (≈ 2.74 µM) | 2 (≈ 3.22 µM) | 1 (≈ 1.61 µM) | 1.7 (≈ 2.74 µM) | 2.3 (≈ 3.7 µM) | 2.2 (≈ 3.54 µM) | 1.8 (≈ 2.9 µM) | 2.1 (≈ 3.38 µM) |
